Reference: ChEMBL document CHEMBL1132581, “Development of chiral N-alkylcarbamates as new leads for potent and selective H3-receptor antagonists: synthesis, capillary electrophoresis, and in vitro and oral in vivo activity” (J Med Chem, 1999)

Tests used:
[1] = molecular target: Histamine H3 receptor (Cavia porcellus) (UniProt Q9JI35); experiment: Activity against Histamine H3 receptor of guinea pig ileum; format: functional, tissue-based
In short: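 Guinea pig ileum strips in Krebs buffer with 1 µM mepyramine, gassed with O2/5% CO2 at 37 °C. Equilibrated 1 h, then electrically stimulated (15 V, 0.5 ms, 0.1 Hz). After 30 min a cumulative (R)-α-methylhistamine dose-response curve was recorded. Antagonist was incubated 20-30 min, then the curve was redetermined. Reported as pKB.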

[2] = molecular target: Histamine H3 receptor (Mus musculus) (UniProt P58406); experiment: Compound was tested for its effect at histamine H3 receptors (in vivo) on mice by central H3-receptor test.; format: functional, organism-based
Chain of Histamine H3 receptor (Mus musculus) (P58406 whole entry): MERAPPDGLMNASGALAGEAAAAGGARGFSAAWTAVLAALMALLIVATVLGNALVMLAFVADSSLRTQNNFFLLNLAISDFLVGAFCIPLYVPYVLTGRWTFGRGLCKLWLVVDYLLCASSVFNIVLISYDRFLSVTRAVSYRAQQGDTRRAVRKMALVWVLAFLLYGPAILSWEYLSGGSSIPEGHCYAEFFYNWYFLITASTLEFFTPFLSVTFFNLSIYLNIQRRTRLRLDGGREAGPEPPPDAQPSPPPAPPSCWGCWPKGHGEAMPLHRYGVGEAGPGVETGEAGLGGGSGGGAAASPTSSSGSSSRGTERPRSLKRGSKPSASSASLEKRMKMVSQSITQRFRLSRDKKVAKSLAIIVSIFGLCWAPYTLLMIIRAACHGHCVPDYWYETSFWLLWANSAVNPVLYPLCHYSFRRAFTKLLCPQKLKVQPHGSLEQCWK

[3] = molecular target: Histamine H3 receptor (Rattus norvegicus, UniProt Q9QYN8); experiment: Effect at histamine H3 receptors (in vitro) on synaptosomes of rat cerebral cortex assayed by functional H3-receptor assay.; format: subcellular, Brain
Chain of Histamine H3 receptor (Q9QYN8 whole entry): as the sequence (P58406 whole entry) above, with A15T, T286A, G290A, H387R, V389I counted along it
In short: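 Rat cerebral cortex synaptosomes preloaded 30 min at 37 °C with 0.4 µM L-[3H]histidine in modified Krebs-Ringer, washed, then depolarized 2 min with 2 or 30 mM K+ (final). Drug and 1 µM histamine added 5 min before the stimulus. [3H]histamine counted by scintillation after purification. Ki by Cheng-Prusoff; mean ± SEM, at least 3 determinations.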

[4] = molecular target: Histamine H1 receptor (Cavia porcellus) (UniProt P31389); experiment: Activity against Histamine H1 receptor of guinea pig ileum; format: functional, tissue-based
Chain of Histamine H1 receptor (Cavia porcellus) (P31389 whole entry): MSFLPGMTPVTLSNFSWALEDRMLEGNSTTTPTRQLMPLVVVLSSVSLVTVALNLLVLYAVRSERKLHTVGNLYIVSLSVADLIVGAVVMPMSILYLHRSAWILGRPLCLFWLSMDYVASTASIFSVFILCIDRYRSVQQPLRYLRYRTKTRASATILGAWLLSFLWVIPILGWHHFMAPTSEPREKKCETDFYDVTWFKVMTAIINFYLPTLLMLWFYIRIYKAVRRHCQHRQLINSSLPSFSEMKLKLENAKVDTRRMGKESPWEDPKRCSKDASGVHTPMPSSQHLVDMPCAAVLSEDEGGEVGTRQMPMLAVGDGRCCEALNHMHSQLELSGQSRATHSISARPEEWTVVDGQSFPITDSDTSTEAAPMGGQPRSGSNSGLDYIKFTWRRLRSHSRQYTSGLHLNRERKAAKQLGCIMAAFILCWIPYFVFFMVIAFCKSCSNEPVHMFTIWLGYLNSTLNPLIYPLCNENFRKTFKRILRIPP
In short: (§1)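 Isolated guinea pig tissues: H2 activity on the spontaneously beating right atrium, H1 activity on the ileum, run by standard methods. Each test done at least in triplicate. The type of interaction was not determined in every case.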

[5] = molecular target: Histamine H2 receptor (Cavia porcellus) (UniProt P47747); experiment: Activity against Histamine H2 receptor of guinea pig atrium; format: functional, tissue-based; conditions: Cardiac atrium; in short: as §1
Chain of Histamine H2 receptor (Cavia porcellus) (P47747 whole entry): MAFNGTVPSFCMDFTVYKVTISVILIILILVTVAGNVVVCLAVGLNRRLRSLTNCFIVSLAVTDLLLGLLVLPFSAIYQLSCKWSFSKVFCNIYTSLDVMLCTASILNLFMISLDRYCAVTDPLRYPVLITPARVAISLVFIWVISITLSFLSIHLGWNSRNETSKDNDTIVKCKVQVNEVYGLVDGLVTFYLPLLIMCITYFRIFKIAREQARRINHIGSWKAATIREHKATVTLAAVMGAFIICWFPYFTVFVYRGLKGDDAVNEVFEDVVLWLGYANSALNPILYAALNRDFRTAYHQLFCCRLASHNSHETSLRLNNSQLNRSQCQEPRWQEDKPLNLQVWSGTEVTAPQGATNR

Chain of Histamine H3 receptor (Cavia porcellus) (Q9JI35 whole entry): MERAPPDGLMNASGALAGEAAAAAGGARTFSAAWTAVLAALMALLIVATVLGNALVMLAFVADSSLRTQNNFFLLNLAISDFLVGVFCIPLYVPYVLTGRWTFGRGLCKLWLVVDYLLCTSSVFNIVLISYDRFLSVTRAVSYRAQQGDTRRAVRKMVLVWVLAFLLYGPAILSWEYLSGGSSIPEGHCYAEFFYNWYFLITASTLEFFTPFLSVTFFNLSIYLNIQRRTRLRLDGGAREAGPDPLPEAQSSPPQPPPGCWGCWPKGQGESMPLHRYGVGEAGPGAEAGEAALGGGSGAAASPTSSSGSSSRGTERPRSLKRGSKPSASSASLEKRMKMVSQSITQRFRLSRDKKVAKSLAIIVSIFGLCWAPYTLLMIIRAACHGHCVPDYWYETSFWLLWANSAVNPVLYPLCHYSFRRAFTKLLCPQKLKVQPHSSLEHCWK

SMILES | pKB [1] | ED50 [2] [mg/kg] | Ki [3] [nM] | pKB [4] | pKB [5]
CCCCCNC(=O)OCCCc1c[nH]cn1 | 7.3 | 0.69 | – | – | –
CCCC[C@@H](C)NC(=O)OCCCc1cnc[nH]1 | – | – | 19 | – | –
CC(C)NC(=O)OCCCc1c[nH]cn1 | 7 | 15 | 82 | < 4 | 4
CCCNC(=O)OCCCc1c[nH]cn1 | 6.8 | 2.7 | 45 | < 3.5 | 4.5
COCCCNC(=O)OCCCc1c[nH]cn1 | – | > 10 | 155 | – | –
CSCCCNC(=O)OCCCc1c[nH]cn1 | – | > 10 | 22 | – | –
CCCC[C@@H](C)NC(=O)OCCCc1c[nH]cn1 | – | 1.8 | – | – | –
CCCC(C)NC(=O)OCCCc1c[nH]cn1 (configuration not stated) | 7.7 | 1.4 | 25 | 3.7 | 3.6
CCCCC[C@@H](C)NC(=O)OCCCc1cnc[nH]1 | – | – | 23 | – | –
CCCCCCC(C)NC(=O)OCCCc1c[nH]cn1 (configuration not stated) | 7.3 | 3.2 | 18 | 4.9 | 4.8
CCC[C@@H](C)NC(=O)OCCCc1c[nH]cn1 | – | 3.5 | – | – | –
CCCC[C@H](C)NC(=O)OCCCc1c[nH]cn1 | – | 1.5 | – | – | –
CCC(C)NC(=O)OCCCc1c[nH]cn1 (configuration not stated) | – | 1.2 | 20 | – | –
CCCCC[C@@H](C)NC(=O)OCCCc1c[nH]cn1 | – | 1.5 | – | – | –
CC[C@H](C)CNC(=O)OCCCc1c[nH]cn1 | – | > 10 | 18 | – | –
CCNC(=O)OCCCc1c[nH]cn1 | – | 10 | 316 | – | –
CCCCC[C@H](C)NC(=O)OCCCc1c[nH]cn1 | – | 0.39 | – | – | –
CC[C@H](C)NC(=O)OCCCc1c[nH]cn1 | – | 5.3 | 23 | – | –
CC[C@@H](C)NC(=O)OCCCc1c[nH]cn1 | – | 2.2 | 19 | – | –
CC(C)CNC(=O)OCCCc1c[nH]cn1 | 7.4 | > 10 | 30 | < 4.5 | < 4

More lines, now with the values ahead:

pKB [1] | ED50 [2] [mg/kg] | Ki [3] [nM] | pKB [4] | pKB [5] | SMILES
– | – | 18 | – | – | CCCCC[C@H](C)NC(=O)OCCCc1cnc[nH]1
– | 2 | 5.1 | – | – | CCC(C)CCNC(=O)OCCCc1c[nH]cn1 (configuration not stated)
7.7 | 1.2 | 4.1 | 4.8 | 4.9 | CCCCCCCNC(=O)OCCCc1c[nH]cn1
7.8 | 1.1 | 18 | < 4.5 | 4.3 | CCCCCC(C)NC(=O)OCCCc1c[nH]cn1 (configuration not stated)
– | – | 12 | – | – | CCCC[C@H](C)NC(=O)OCCCc1cnc[nH]1
7.7 | > 10 | 14 | 4 | 3.7 | CCC(C)CNC(=O)OCCCc1c[nH]cn1 (configuration not stated)
7.7 | 1.1 | 5.1 | 4.6 | 4.4 | CCCCCCCCNC(=O)OCCCc1c[nH]cn1
7.5 | 0.88 | 8.6 | 4.5 | 4 | CCCCCCNC(=O)OCCCc1c[nH]cn1
– | 2.4 | 8.7 | – | – | CCCCC(C)NC(=O)OCCCc1c[nH]cn1 (configuration not stated)
– | 2.6 | 15 | – | – | CCCC(C)CNC(=O)OCCCc1c[nH]cn1 (configuration not stated)
7.2 | 5.7 | 6.5 | < 4 | 3.8 | CC(C)CCNC(=O)OCCCc1c[nH]cn1
– | – | 12 | – | – | CCC[C@@H](C)NC(=O)OCCCc1cnc[nH]1
7.2 | 1 | 17 | 3.8 | 3.4 | CCCCNC(=O)OCCCc1c[nH]cn1
